Measurements published in ChEMBL document CHEMBL4184251, “Potentiation of the activity of β-lactam antibiotics by farnesol and its derivatives” (Bioorg Med Chem Lett, 2018).
Converted amounts (≈) assume the structure as drawn.

Assays:
Type in all cases: functional
Staphylococcus aureus [1] = assay: Antimicrobial activity against methicillin-resistant Staphylococcus aureus NRS100 by micro-dilution method
In short: (§1)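 Broth microdilution MIC in cation-adjusted Mueller-Hinton II medium supplemented with 1% Tween-80 (CAMHB-T), needed to disperse the farnesol-type compounds. Compounds tested from 2 to 2048 μg/mL.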

Staphylococcus aureus [2] = assay: Antimicrobial activity against methicillin-resistant Staphylococcus aureus NRS123 by micro-dilution method; in short: as §1
Staphylococcus aureus [3] = assay: Antimicrobial activity against methicillin-resistant Staphylococcus aureus NRS70 by micro-dilution method; in short: as §1
Staphylococcus aureus [4] = assay: Antimicrobial activity against methicillin-susceptible Staphylococcus aureus ATCC 29213 by micro-dilution method; in short: as §1
Staphylococcus aureus [5] = assay: Potentiation of ampicillin-induced antimicrobial activity against methicillin-susceptible Staphylococcus aureus ATCC 29213 at 256 ug/ml (reference value: ampicillin alone MIC = 0.5 ug/ml)
Staphylococcus aureus [6] = assay: Potentiation of ampicillin-induced antimicrobial activity against methicillin-susceptible Staphylococcus aureus ATCC 29213 at 256 ug/ml relative to ampicillin alone
Staphylococcus aureus [7] = assay: Potentiation of ampicillin-induced antimicrobial activity against methicillin-resistant Staphylococcus aureus NRS123 at 256 ug/ml (reference value: ampicillin alone MIC = 12 ug/ml)
Staphylococcus aureus [8] = assay: Potentiation of ampicillin-induced antimicrobial activity against methicillin-resistant Staphylococcus aureus NRS123 at 256 ug/ml relative to ampicillin alone
Staphylococcus aureus [9] = assay: Potentiation of ampicillin-induced antimicrobial activity against methicillin-resistant Staphylococcus aureus NRS100 at 128 ug/ml (reference value: ampicillin alone MIC = 16 ug/ml)
Staphylococcus aureus [10] = assay: Potentiation of ampicillin-induced antimicrobial activity against methicillin-resistant Staphylococcus aureus NRS100 at 128 ug/ml relative to ampicillin alone
Staphylococcus aureus [11] = assay: Potentiation of ampicillin-induced antimicrobial activity against methicillin-resistant Staphylococcus aureus NRS70 at 128 ug/ml (reference value: ampicillin alone MIC = 16 ug/ml)
Staphylococcus aureus [12] = assay: Potentiation of ampicillin-induced antimicrobial activity against methicillin-resistant Staphylococcus aureus NRS70 at 128 ug/ml relative to ampicillin alone
Staphylococcus aureus [13] = assay: Potentiation of oxacillin-induced antimicrobial activity against methicillin-susceptible Staphylococcus aureus ATCC 29213 at 256 ug/ml (reference value: oxacillin alone MIC = 0.4 ug/ml)
Staphylococcus aureus [14] = assay: Potentiation of oxacillin-induced antimicrobial activity against methicillin-susceptible Staphylococcus aureus ATCC 29213 at 256 ug/ml relative to oxacillin alone
Staphylococcus aureus [15] = assay: Potentiation of oxacillin-induced antimicrobial activity against methicillin-resistant Staphylococcus aureus NRS123 at 256 ug/ml (reference value: oxacillin alone MIC = 24 ug/ml)
Staphylococcus aureus [16] = assay: Potentiation of oxacillin-induced antimicrobial activity against methicillin-resistant Staphylococcus aureus NRS123 at 256 ug/ml relative to oxacillin alone
Staphylococcus aureus [17] = assay: Potentiation of oxacillin-induced antimicrobial activity against methicillin-resistant Staphylococcus aureus NRS100 at 128 ug/ml (reference value: oxacillin alone MIC = >256 ug/ml)
Staphylococcus aureus [18] = assay: Potentiation of oxacillin-induced antimicrobial activity against methicillin-resistant Staphylococcus aureus NRS70 at 128 ug/ml (reference value: oxacillin alone MIC = 32 ug/ml)
Staphylococcus aureus [19] = assay: Potentiation of oxacillin-induced antimicrobial activity against methicillin-resistant Staphylococcus aureus NRS70 at 128 ug/ml relative to oxacillin alone
Staphylococcus aureus [20] = assay: Potentiation of oxacillin-induced antimicrobial activity against methicillin-resistant Staphylococcus aureus NRS70 at 128 ug/ml by checkerboard assay
In short: (§2)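 Checkerboard combination of oxacillin with the farnesol-type compound. Synergy scored by the fractional inhibitory concentration index (FICI).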

Staphylococcus aureus [21] = assay: Potentiation of oxacillin-induced antimicrobial activity against methicillin-resistant Staphylococcus aureus NRS100 at 128 ug/ml by checkerboard assay; in short: as §2
Staphylococcus aureus [22] = assay: Potentiation of ampicillin-induced antimicrobial activity against methicillin-resistant Staphylococcus aureus NRS100 relative to untreated ampicillin alone
Staphylococcus aureus [23] = assay: Potentiation of oxacillin-induced antimicrobial activity against methicillin-resistant Staphylococcus aureus NRS100 relative to untreated oxacillin alone
Staphylococcus aureus [24] = assay: Potentiation of ampicillin-induced antimicrobial activity against methicillin-resistant Staphylococcus aureus NRS70 relative to untreated ampicillin alone
Staphylococcus aureus [25] = assay: Potentiation of oxacillin-induced antimicrobial activity against methicillin-resistant Staphylococcus aureus NRS70 relative to untreated oxacillin alone
Staphylococcus aureus [26] = assay: Potentiation of ampicillin-induced antimicrobial activity against methicillin-susceptible Staphylococcus aureus ATCC 29213 at 1000 ug/ml (reference value: ampicillin alone MIC = 0.5 ug/ml)
Staphylococcus aureus [27] = assay: Potentiation of ampicillin-induced antimicrobial activity against methicillin-susceptible Staphylococcus aureus ATCC 29213 at 1000 ug/ml relative to ampicillin alone
Staphylococcus aureus [28] = assay: Potentiation of ampicillin-induced antimicrobial activity against methicillin-resistant Staphylococcus aureus NRS100 at 1000 ug/ml (reference value: ampicillin alone MIC = 16 ug/ml)
Staphylococcus aureus [29] = assay: Potentiation of ampicillin-induced antimicrobial activity against methicillin-resistant Staphylococcus aureus NRS100 at 1000 ug/ml relative to ampicillin alone
Staphylococcus aureus [30] = assay: Potentiation of ampicillin-induced antimicrobial activity against methicillin-resistant Staphylococcus aureus NRS70 at 1000 ug/ml (reference value: ampicillin alone MIC = 16 ug/ml)
Staphylococcus aureus [31] = assay: Potentiation of ampicillin-induced antimicrobial activity against methicillin-resistant Staphylococcus aureus NRS70 at 1000 ug/ml relative to ampicillin alone
Staphylococcus aureus [32] = assay: Potentiation of ampicillin-induced antimicrobial activity against methicillin-resistant Staphylococcus aureus NRS123 at 1000 ug/ml (reference value: ampicillin alone MIC = 12 ug/ml)
Staphylococcus aureus [33] = assay: Potentiation of ampicillin-induced antimicrobial activity against methicillin-resistant Staphylococcus aureus NRS123 at 1000 ug/ml relative to ampicillin alone
Staphylococcus aureus [34] = assay: Potentiation of oxacillin-induced antimicrobial activity against methicillin-susceptible Staphylococcus aureus ATCC 29213 at 1000 ug/ml (reference value: oxacillin alone MIC = 0.4 ug/ml)
Staphylococcus aureus [35] = assay: Potentiation of oxacillin-induced antimicrobial activity against methicillin-susceptible Staphylococcus aureus ATCC 29213 at 1000 ug/ml relative to oxacillin alone
Staphylococcus aureus [36] = assay: Potentiation of oxacillin-induced antimicrobial activity against methicillin-resistant Staphylococcus aureus NRS100 at 1000 ug/ml (reference value: oxacillin alone MIC = >256 ug/ml)
Staphylococcus aureus [37] = assay: Potentiation of oxacillin-induced antimicrobial activity against methicillin-resistant Staphylococcus aureus NRS100 at 1000 ug/ml relative to oxacillin alone
Staphylococcus aureus [38] = assay: Potentiation of oxacillin-induced antimicrobial activity against methicillin-resistant Staphylococcus aureus NRS70 at 1000 ug/ml (reference value: oxacillin alone MIC = 32 ug/ml)
Staphylococcus aureus [39] = assay: Potentiation of oxacillin-induced antimicrobial activity against methicillin-resistant Staphylococcus aureus NRS70 at 1000 ug/ml relative to oxacillin alone
Staphylococcus aureus [40] = assay: Potentiation of oxacillin-induced antimicrobial activity against methicillin-resistant Staphylococcus aureus NRS123 at 1000 ug/ml (reference value: oxacillin alone MIC = 24 ug/ml)
Staphylococcus aureus [41] = assay: Potentiation of oxacillin-induced antimicrobial activity against methicillin-resistant Staphylococcus aureus NRS123 at 1000 ug/ml relative to oxacillin alone
Staphylococcus aureus [42] = assay: Potentiation of oxacillin-induced antimicrobial activity against methicillin-resistant Staphylococcus aureus NRS70 at 1000 ug/ml by checkerboard assay; in short: as §2
Staphylococcus aureus [43] = assay: Potentiation of oxacillin-induced antimicrobial activity against methicillin-resistant Staphylococcus aureus NRS100 at 1000 ug/ml by checkerboard assay; in short: as §2

## CC(C)=CCC/C(C)=C/CC/C(C)=C/CN
Staphylococcus aureus [1]
  MIC: 256 µg/mL (≈ 1.16 mM)
Staphylococcus aureus [2]
  MIC: 512 µg/mL (≈ 2.31 mM)
Staphylococcus aureus [3]
  MIC: 256 µg/mL (≈ 1.16 mM)
Staphylococcus aureus [4]
  MIC: 512 µg/mL (≈ 2.31 mM)
Staphylococcus aureus [5]
  MIC: 0.2 µg/mL
Staphylococcus aureus [6]
  fold change (FC): 2.5
Staphylococcus aureus [7]
  MIC: 1 µg/mL
Staphylococcus aureus [8]
  fold change (FC): 12
Staphylococcus aureus [9]
  MIC: 8 µg/mL
Staphylococcus aureus [10]
  fold change (FC): 2
Staphylococcus aureus [11]
  MIC: 16 µg/mL
Staphylococcus aureus [12]
  fold change (FC): 1
Staphylococcus aureus [13]
  MIC: 0.5 µg/mL
Staphylococcus aureus [14]
  fold change (FC): 0.8
Staphylococcus aureus [15]
  MIC: 0.75 µg/mL
Staphylococcus aureus [16]
  fold change (FC): 32
Staphylococcus aureus [17]
  MIC: > 256 µg/mL
Staphylococcus aureus [18]
  MIC: 32 µg/mL
Staphylococcus aureus [19]
  fold change (FC): 1
Staphylococcus aureus [20]
  fractional inhibitory concentration index (FICI): 0.53 - 1.13
Staphylococcus aureus [21]
  fractional inhibitory concentration index (FICI): 0.53 - 1.13

## CC(C)=CCC/C(C)=C/CC/C(C)=C/CO [FARNESOL]
Staphylococcus aureus [1]
  MIC: 2050 µg/mL (≈ 9.21 mM)
Staphylococcus aureus [2]
  MIC: 2050 µg/mL (≈ 9.21 mM)
Staphylococcus aureus [3]
  MIC: 2050 µg/mL (≈ 9.21 mM)
Staphylococcus aureus [4]
  MIC: 2050 µg/mL (≈ 9.21 mM)
Staphylococcus aureus [22]
  fold change (FC): 24
Staphylococcus aureus [23]
  fold change (FC): >64
Staphylococcus aureus [24]
  fold change (FC): 256
Staphylococcus aureus [25]
  fold change (FC): 96
Staphylococcus aureus [26]
  MIC: 0.5 µg/mL
Staphylococcus aureus [27]
  fold change (FC): 1
Staphylococcus aureus [28]
  MIC: 4 µg/mL
Staphylococcus aureus [29]
  fold change (FC): 4
Staphylococcus aureus [30]
  MIC: 4 µg/mL
Staphylococcus aureus [31]
  fold change (FC): 4
Staphylococcus aureus [32]
  MIC: 3 µg/mL
Staphylococcus aureus [33]
  fold change (FC): 4
Staphylococcus aureus [34]
  MIC: 0.5 µg/mL
Staphylococcus aureus [35]
  fold change (FC): 0.8
Staphylococcus aureus [36]
  MIC: 8 µg/mL
Staphylococcus aureus [37]
  fold change (FC): >32
Staphylococcus aureus [38]
  MIC: 12 µg/mL
Staphylococcus aureus [39]
  fold change (FC): 2.7
Staphylococcus aureus [40]
  MIC: 2 µg/mL
Staphylococcus aureus [41]
  fold change (FC): 12
Staphylococcus aureus [42]
  fractional inhibitory concentration index (FICI): 0.53 - 1.13
Staphylococcus aureus [43]
  fractional inhibitory concentration index (FICI): 0.53 - 1.13
